Data published in ChEMBL document CHEMBL4622843, “Synthesis, state-of-the-art NMR-binding and molecular modeling study of new benzimidazole core derivatives as Pin1 inhibitors: Targeting breast cancer” (Bioorg Med Chem, 2020).
Calls of active or inactive are those of the source. The calls are words filed in the database; no cut-off is given here.

Columns and labels:
MCF7 [1] = test: Cytotoxicity against human MCF7 cells assessed as reduction in cell viability after 24 hrs by MTT assay; assay type: functional, cell-based; settings: MCF7, 24 h
[2] = target: Peptidyl-prolyl cis-trans isomerase NIMA-interacting 1 (Homo sapiens) (UniProt Q13526); test: Binding affinity to recombinant human 15N-labelled N-terminal 6His-tagged Pin1 expressed in Escherichia coli BL21 (DE3) cells at 1:10 ratio of protein to compound by 2D 15N-1H HSQC NMR spectroscopy
Chain of Peptidyl-prolyl cis-trans isomerase NIMA-interacting 1 (Homo sapiens) (Q13526 whole entry): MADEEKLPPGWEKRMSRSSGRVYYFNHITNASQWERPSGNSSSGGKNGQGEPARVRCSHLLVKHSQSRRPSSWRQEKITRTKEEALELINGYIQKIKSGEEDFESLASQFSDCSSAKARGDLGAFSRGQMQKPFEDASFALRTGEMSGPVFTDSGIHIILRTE
How it was run: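 Pin1 and compound at a 1:10 protein:compound ratio, compound partially dissolved in 95% buffer/5% DMSO. A reference HSQC spectrum was recorded with DMSO only and compared with ligand-containing spectra.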

[3] = Solubility of the compound in 95% PBS buffer/5% DMSO; assay type: physicochemical
MCF7 [4] = test: Induction of apoptosis in human MCF7 cells assessed as early apoptotic cells at 10 mg/ml after 24 hrs by AnnexinV-FITC/propidium iodide staining based flow cytometry analysis (reference value: 0.41%); assay type: functional
MCF7 [5] = test: Induction of apoptosis in human MCF7 cells assessed as late apoptotic cells at 10 mg/ml after 24 hrs by AnnexinV-FITC/propidium iodide staining based flow cytometry analysis (reference value: 0.19%); assay type: functional
MCF7 [6] = test: Induction of apoptosis in human MCF7 cells assessed as necrotic cells at 10 mg/ml after 24 hrs by AnnexinV-FITC/propidium iodide staining based flow cytometry analysis (reference value: 0.44%); assay type: functional
MCF7 [7] = test: Cell cycle arrest in human MCF7 cells assessed as accumulation at G0/G1 phase at 10 mg/ml after 24 hrs by Annexin V-FITC/propidium iodide staining based flow cytometry (reference value: 56.38%); assay type: functional
MCF7 [8] = test: Cell cycle arrest in human MCF7 cells assessed as accumulation at S phase at 10 mg/ml after 24 hrs by Annexin V-FITC/propidium iodide staining based flow cytometry (reference value: 38.15%); assay type: functional
MCF7 [9] = test: Cell cycle arrest in human MCF7 cells assessed as accumulation at G2/M phase at 10 mg/ml after 24 hrs by Annexin V-FITC/propidium iodide staining based flow cytometry (reference value: 5.47%); assay type: functional
MCF7 [10] = test: Cell cycle arrest in human MCF7 cells assessed as accumulation at PreG1 phase at 10 mg/ml after 24 hrs by Annexin V-FITC/propidium iodide staining based flow cytometry (reference value: 1.04%); assay type: functional

| Compound | IC50 (MCF7 [1]) [µM] | also measured |
| --- | --- | --- |
| CN1CCN(CCCSc2nc3ccccc3[nH]2)CC1 | 77.9 |  |
| COc1ccc(N2CCN(C(=S)SCc3nc4cc(C)c(C)cc4[nH]3)CC2)cc1 | 46 |  |
| S=C(SCc1nc2cc(Cl)c(Cl)cc2[nH]1)N1CCCCC1 | 42.8 |  |
| CCOc1ccccc1N1CCN(C(=S)SCc2nc3cc(Cl)c(Cl)cc3[nH]2)CC1 | 16.2 |  |
| Clc1cccc(N2CCN(CCCSc3nc4cc(Cl)ccc4[nH]3)CC2)c1 | 61.4 |  |
| ClCCCSc1nc2cc(Cl)ccc2[nH]1 | 24.1 |  |
| CN1CCN(CCCSc2nc3cc(Cl)ccc3[nH]2)CC1 | 13.9 |  |
| Cc1cc2nc(CSC(=S)N3CCCCC3)[nH]c2cc1C | 9.55 | Activity [2]: Active; solubility [3]: Soluble |
| CCOc1ccccc1N1CCN(CCCSc2nc3ccccc3[nH]2)CC1 | 32.7 |  |
| COc1ccc(N2CCN(C(=S)SCc3nc4cc(Cl)c(Cl)cc4[nH]3)CC2)cc1 | 19.9 |  |
| c1ccc2[nH]c(SCCCN3CCOCC3)nc2c1 | 82.9 |  |
| COc1ccc(N2CCN(CCCSc3nc4ccccc4[nH]3)CC2)cc1 | 6.84 | Activity [2]: Active; solubility [3]: Soluble |
| Clc1cccc(N2CCN(CCCSc3nc4ccccc4[nH]3)CC2)c1 | 54.6 |  |
| COc1ccc(N2CCN(CCCSc3nc4cc(Cl)ccc4[nH]3)CC2)cc1 | 38.5 |  |
| CCOc1ccccc1N1CCN(C(=S)SCc2nc3cc(C)c(C)cc3[nH]2)CC1 | 5.58 | Activity (MCF7 [4]): 7.36%; Activity (MCF7 [5]): 17.01%; Activity (MCF7 [6]): 2.91%; Activity (MCF7 [7]): 39.72%; Activity (MCF7 [8]): 32.42%; Activity (MCF7 [9]): 27.86%; Activity (MCF7 [10]): 27.28% |
| c1ccc2[nH]c(SCCCN3CCNCC3)nc2c1 | 91.7 |  |
| CN1CCN(C(=S)SCc2nc3cc(Cl)c(Cl)cc3[nH]2)CC1 | 30.5 |  |
| CCOc1ccccc1N1CCN(CCCSc2nc3cc(Cl)ccc3[nH]2)CC1 | 27.7 |  |
| CCN(CC)C(=S)SCc1nc2cc(Cl)c(Cl)cc2[nH]1 | 12.6 |  |
| S=C(SCc1nc2cc(Cl)c(Cl)cc2[nH]1)N1CCOCC1 | 5.7 | Activity [2]: Active; solubility [3]: Soluble |
